Results from ChEMBL document CHEMBL5223075, “Discovery of thienothiazolocarboxamide analogues as novel anti-tubercular agent” (Bioorg Med Chem, 2020).
In brackets after ≈: the same amount, converted by molar mass. Activity calls are given as the source filed them. The rule behind the calls is not given here.

Legend:
[1] = Stability in human plasma measured after 2 hrs; assay type: ADME, cell-free; details: read-out: Stability
[2] = Genotoxicity in Salmonella typhimurium TA98 in the presence of S9 fraction by Ames mutagenicity test; assay type: toxicity, subcellular; details: salmonella enterica subsp. enterica serovar typhimurium
A549 = test: Cytotoxicity against human A549 cells assessed as inhibition of cell growth; assay type: functional, cell-based
[3] = Protein binding in mouse plasma; assay type: ADME, cell-free; details: read-out: PPB (converted)
Jurkat = test: Cytotoxicity against human Jurkat cells assessed as inhibition of cell growth; assay type: functional, cell-based
[4] = Tmax in BALB/c mouse at 10 mg/kg, po by LC-MS analysis; assay type: ADME, organism-based; details: in vivo
Method in brief: (§1)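 Female BALB/c mice, 6-8 weeks old. Dosed i.v. at 2 or 3 mg/kg, or orally at 10 mg/kg. Vehicles varied by compound: DMSO/Captisol, DMSO/PEG400/SBE-b-CD, or DMSO/Cremophor EL/Captisol. Blood was held at 4°C within 1 h, then centrifuged at 3200 × g for 10 min at 4°C. Plasma was kept at 4°C, and compound levels were measured by LC-MS.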

[5] = Metabolic stability in human liver microsome assessed as phase I mediated metabolite formation by measuring half-life; assay type: ADME; details: microsomes
[6] = tested on: Mycobacterium tuberculosis; test: Antitubercular activity against Mycobacterium tuberculosis H37Rv ATCC 27294 expressing the green fluorescence protein infected in mouse RAW264.7 cells assessed as inhibition of bacterial growth pre-infected with cell followed by compound addition and measured after 5 days by Hoechst 33342 staining based analysis; assay type: functional, organism-based; details: H37Rv ATCC 27294, RAW264.7, 120 h
Method in brief: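 RAW 264.7 cells, passages 2-9, were infected with washed H37Rv-GFP at MOI 20 for 2 h at 37°C with shaking. Cells were washed and plated at 20,000/well over 2-fold compound dilutions for 5 days. Nuclei were stained with 5 µM Hoechst (final) and 3 fields/well imaged. Four parameters (cell count, bacterial area, area per infected cell, infected-cell ratio) were each fitted by 4-parameter sigmoid, and the IC50s averaged.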

[7] = Drug concentration in BALB/c mouse plasma at 10 mg/kg, po by LC-MS analysis; assay type: ADME, organism-based; details: in vivo; method in brief: as §1
[8] = Protein binding in human plasma; assay type: ADME, cell-free; details: read-out: PPB (converted)
[9] = Genotoxicity in Salmonella typhimurium TA98 by Ames mutagenicity test; assay type: toxicity; details: salmonella enterica subsp. enterica serovar typhimurium
[10] = Drug concentration in BALB/c mouse lung at 10 mg/kg, po by LC-MS analysis; assay type: ADME, organism-based; details: in vivo; method in brief: as §1
[11] = Oral bioavailability in BALB/c mouse at 10 mg/kg by LC-MS analysis; assay type: ADME, organism-based; details: in vivo; method in brief: as §1
[12] = Stability in mouse plasma measured after 2 hrs; assay type: ADME, cell-free; details: read-out: Stability
[13] = Half-life in BALB/c mouse at 2 mg/kg, iv by LC-MS analysis; assay type: ADME, organism-based; details: in vivo; method in brief: as §1
HepG2 = test: Cytotoxicity against human HepG2 cells assessed as inhibition of cell growth; assay type: functional, cell-based
[14] = Clearance in BALB/c mouse at 2 mg/kg, iv by LC-MS analysis; assay type: ADME, organism-based; details: in vivo; method in brief: as §1
[15] = Metabolic stability in mouse liver microsome assessed as phase II mediated metabolite formation by measuring half-life; assay type: ADME; details: microsomes
[16] = Cytotoxicity against HEK293 cells assessed as inhibition of cell growth; assay type: toxicity, cell-based; details: human
[17] = Solubility of the compound at pH 2.1; assay type: physicochemical; details: buffer
[18] = Volume of distribution at steady state in BALB/c mouse at 2 mg/kg, iv by LC-MS analysis; assay type: ADME, organism-based; details: in vivo, read-out: Vdss; method in brief: as §1
[19] = Solubility of the compound at pH 7.4; assay type: physicochemical; details: buffer
[20] = tested on: Mycobacterium tuberculosis; test: Antitubercular activity against Mycobacterium tuberculosis H37Rv ATCC 27294 expressing the green fluorescence protein assessed as inhibition of bacterial growth by measuring GFP fluorescence incubated for 5 days by fluorescence based plate reader analysis; assay type: functional, organism-based; details: H37Rv ATCC 27294, 120 h
Method in brief: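 H37Rv-GFP was grown 14 days in 7H9/OADC/Tween/glycerol/hygromycin, washed, and seeded at ~3×10^6 CFU/mL. Compounds were given as 10-point 2-fold series starting at 20 or 1 µM, in 1% DMSO final. Plates ran 5 days at 37°C, 5% CO2, with rifampicin 1 µg/mL as positive control. GFP fluorescence was read and IC50 taken from a 4-parameter sigmoid fit.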

[21] = Genotoxicity in Salmonella typhimurium TA100 in the presence of S9 fraction by Ames mutagenicity test; assay type: toxicity, subcellular; details: salmonella enterica subsp. enterica serovar typhimurium
[22] = AUClast in BALB/c mouse at 10 mg/kg, po by LC-MS analysis; assay type: ADME, organism-based; design: dose 10 mg/kg, route po; details: in vivo; method in brief: as §1
[23] = Genotoxicity in Salmonella typhimurium TA100 by Ames mutagenicity test; assay type: toxicity; details: salmonella enterica subsp. enterica serovar typhimurium
[24] = Cmax in BALB/c mouse at 10 mg/kg, po by LC-MS analysis; assay type: ADME, organism-based; design: dose 10 mg/kg, route po; details: in vivo; method in brief: as §1
[25] = Ratio of drug concentration in lung to plasma in BALB/c mouse at 10 mg/kg, po by LC-MS analysis; assay type: ADME, organism-based; method in brief: as §1
[26] = tested on: Mycobacterium tuberculosis; test: Antibacterial activity against Mycobacterium tuberculosis H37Rv ATCC 27294 infected in BALB/c mouse assessed as reduction in bacterial load in lungs at 25 to 100 mg/kg, po administered five times a week for 28 days; assay type: functional, organism-based; details: dose 25-100 mg/kg, time 28.0 day
Method in brief: (§2)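 Female BALB/c mice, 6-8 weeks old, were infected intranasally with ~300-600 CFU H37Rv, 5 mice per group. Oral gavage began at day 21, 5 days/week for 4 weeks. Lungs were taken a day after the last dose, homogenized in PBS, serially diluted and plated in duplicate on 7H11-OADC agar for 2-5 weeks at 37°C. Detection limit ~2.3 logs. Bonferroni test against vehicle-treated mice.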

[27] = Metabolic stability in mouse liver microsome assessed as phase I mediated metabolite formation by measuring half-life; assay type: ADME; details: microsomes
[28] = Metabolic stability in human liver microsome assessed as phase II mediated metabolite formation by measuring half-life; assay type: ADME; details: microsomes
[29] = Half-life in BALB/c mouse at 10 mg/kg, po by LC-MS analysis; assay type: ADME, organism-based; details: in vivo; method in brief: as §1
[30] = Stability in human plasma measured after 4 hrs; assay type: ADME, cell-free; details: read-out: Stability
[31] = Stability in mouse plasma measured after 4 hrs; assay type: ADME, cell-free; details: read-out: Stability
[32] = tested on: Mycobacterium tuberculosis; test: Antibacterial activity against Mycobacterium tuberculosis H37Rv ATCC 27294 infected in BALB/c mouse assessed as decrease in number of CFU in lungs at 100 mg/kg, po administered five times a week for 28 days; assay type: functional; details: time 28 day; method in brief: as §2
[33] = tested on: Mycobacterium tuberculosis; test: Antibacterial activity against Mycobacterium tuberculosis H37Rv ATCC 27294 infected in BALB/c mouse assessed as reduction in CFU in lungs at 50 mg/kg, po administered five times a week for 28 days; assay type: functional, organism-based; details: time 28.0 day; method in brief: as §2
[34] = Volume of distribution at steady state in BALB/c mouse at 3 mg/kg, iv by LC-MS analysis; assay type: ADME, organism-based; details: in vivo, read-out: Vdss; method in brief: as §1
[35] = tested on: Mycobacterium tuberculosis; test: Antibacterial activity against Mycobacterium tuberculosis H37Rv ATCC 27294 infected in BALB/c mouse assessed as reduction in bacterial burden in lungs at 100 mg/kg, po administered five times a week for 28 days; assay type: functional; details: time 28 day; method in brief: as §2
[36] = tested on: Mycobacterium tuberculosis; test: Antibacterial activity against Mycobacterium tuberculosis H37Rv ATCC 27294 infected in BALB/c mouse assessed as reduction in CFU in lungs at 20 mg/kg, po administered five times a week for 28 days; assay type: functional, organism-based; details: time 28.0 day; method in brief: as §2
[37] = Clearance in BALB/c mouse at 3 mg/kg, iv by LC-MS analysis; assay type: ADME, organism-based; details: in vivo; method in brief: as §1
[38] = Half-life in BALB/c mouse at 3 mg/kg, iv by LC-MS analysis; assay type: ADME, organism-based; details: in vivo; method in brief: as §1

| SMILES | remaining at 2 h [1] | Activity [2] | IC50 (A549) | fraction unbound [3] | IC50 (Jurkat) | Tmax [4] | t1/2 [5] | IC50 [6] | Cp [7] | fraction unbound [8] | Activity [9] | Ct [10] | bioavailability [11] | t1/2 [15] | solubility [17] | solubility [19] | IC50 [20] | Cmax [24] | t1/2 [27] | t1/2 [28] | other results |
| --- | --- | --- | --- | --- | --- | --- | --- | --- | --- | --- | --- | --- | --- | --- | --- | --- | --- | --- | --- | --- | --- |
| Cc1nc2cc(NC(=O)c3cc4sc(N5CCC(C(=O)N(C)C)CC5)nc4s3)ccc2o1 | 86.1% | Non-Toxic | > 50 µM | 0.036 | > 50 µM | 1 h | > 60 min | 510 nM | 4400 ng/mL | 0.049 | Non-Toxic | 2986 ng/mL | 71.2% | 124 min | 4 µg/mL (≈ 8.52 µM) | 1.2 µg/mL (≈ 2.56 µM) | 500 nM | 7010 ng/mL | > 60 min | 99.7 min | remaining at 2 h [12]: 95.7%; half-life [13]: 55.2 min; IC50 (HepG2): > 50 µM; clearance [14]: 11.8 mL/min/kg; IC50 [16]: > 50 µM; Vd [18]: 0.701 L/kg; Activity [21]: Non-Toxic; AUC(0-t) [22]: 10000 ng·h/mL; Activity [23]: Non-Toxic; Kp [25]: 0.7; Activity [26]: inactive; half-life [29]: 59.4 min |
| Cc1nc2cc(NC(=O)c3cc4sc(N5CCOCC5)nc4s3)ccc2o1 |  |  |  | 0.001 |  |  | > 60 min | 200 nM |  | 0.012 |  |  |  | > 60 min | 5.3 µg/mL (≈ 13.2 µM) | 0.82 µg/mL (≈ 2.05 µM) | 420 nM | 313 ng/mL | > 60 min | > 60 min | half-life [13]: 19.8 min; clearance [14]: 121 mL/min/kg; Vd [18]: 0.626 L/kg; remaining at 4 h [30]: 86.8%; remaining at 4 h [31]: 74.7% |
| O=C(Nc1ccc(-c2ccc(F)cn2)cc1)c1cc2sc(NCCN3CCOCC3)nc2s1 | 98.2% | Non-Toxic | > 50 µM | 0.002 | > 50 µM | 1 h | > 60 min | 190 nM | 3380 ng/mL | 0.002 | Non-Toxic | 16180 ng/mL | 102% | > 60 min | 43.6 µg/mL (≈ 90.2 µM) | 0.76 µg/mL (≈ 1.57 µM) | 760 nM | 2940 ng/mL | 45.5 min | > 60 min | Activity [32]: 2.7 log10CFU; Activity [33]: Active; Vd [34]: 1.52 L/kg; log(activity) [35]: 4; Activity [36]: inactive; remaining at 2 h [12]: > 100%; IC50 (HepG2): > 50 µM; IC50 [16]: > 50 µM; Activity [21]: Non-Toxic; AUC(0-t) [22]: 10400 ng·h/mL; Activity [23]: Non-Toxic; Kp [25]: 4.8; clearance [37]: 14.9 mL/min/kg; half-life [38]: 72 min; half-life [29]: 138 min |
